In brackets after ≈: the same amount, converted by molar mass.
Columns and labels:
Plasmodium falciparum [1] = experiment: Antiplasmodial activity against Plasmodium falciparum 3D7; assay type: functional, organism-based
Procedure, shortened: (§1)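 P. falciparum cultures (lab strain 3D7; multidrug-resistant Southeast Asian isolate Dd2) were exposed to compound for 72 h. Parasite viability was read out by DAPI staining.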

Plasmodium falciparum [2] = experiment: Antiplasmodial activity against Plasmodium falciparum Dd2; assay type: functional, organism-based; procedure, shortened: as §1
[3] = Lipophilicity, log D of the compound; assay type: physicochemical; settings: octanol/water
Procedure, shortened: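 Log D was measured at pH 7.4 as the partitioning of compound between an aqueous layer and a second phase.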

[4] = Solubility at pH 7.4; assay type: physicochemical; settings: buffer
Cytochrome P450 1A2 = target: T1, Cytochrome P450 1A2 (Homo sapiens, UniProt P05177); experiment: Inhibition of human CYP1A2; assay type: ADME
T1 sequence (P05177 whole entry): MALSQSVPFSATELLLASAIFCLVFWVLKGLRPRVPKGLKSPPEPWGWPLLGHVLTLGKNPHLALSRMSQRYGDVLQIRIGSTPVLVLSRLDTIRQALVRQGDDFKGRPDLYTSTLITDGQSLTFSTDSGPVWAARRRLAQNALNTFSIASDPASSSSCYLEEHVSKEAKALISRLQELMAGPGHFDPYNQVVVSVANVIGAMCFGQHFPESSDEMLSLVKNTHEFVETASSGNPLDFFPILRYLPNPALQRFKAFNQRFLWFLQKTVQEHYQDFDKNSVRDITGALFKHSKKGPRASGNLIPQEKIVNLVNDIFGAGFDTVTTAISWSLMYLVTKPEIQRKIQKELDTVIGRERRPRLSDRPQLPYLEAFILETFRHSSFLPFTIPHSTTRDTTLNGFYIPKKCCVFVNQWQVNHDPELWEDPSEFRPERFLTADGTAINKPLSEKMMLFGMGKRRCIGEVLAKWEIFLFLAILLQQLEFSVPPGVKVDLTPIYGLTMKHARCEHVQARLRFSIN

Cytochrome P450 2C9 = Cytochrome P450 2C9 (Homo sapiens, UniProt P11712); experiment: Inhibition of human CYP2C9; assay type: ADME
Chain of Cytochrome P450 2C9 (P11712 whole entry): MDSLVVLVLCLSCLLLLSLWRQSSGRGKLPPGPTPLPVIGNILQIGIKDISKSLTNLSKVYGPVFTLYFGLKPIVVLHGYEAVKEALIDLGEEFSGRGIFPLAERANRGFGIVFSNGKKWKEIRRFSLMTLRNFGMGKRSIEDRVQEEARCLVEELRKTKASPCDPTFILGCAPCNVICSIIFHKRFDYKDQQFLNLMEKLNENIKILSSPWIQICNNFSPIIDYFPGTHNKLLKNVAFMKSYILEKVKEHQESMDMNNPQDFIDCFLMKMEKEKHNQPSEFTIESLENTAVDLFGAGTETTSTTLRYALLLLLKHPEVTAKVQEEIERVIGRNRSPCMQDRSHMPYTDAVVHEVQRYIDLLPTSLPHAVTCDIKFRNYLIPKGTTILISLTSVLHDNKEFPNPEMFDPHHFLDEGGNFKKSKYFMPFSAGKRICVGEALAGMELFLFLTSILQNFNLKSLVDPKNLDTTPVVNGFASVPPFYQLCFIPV

Cytochrome P450 2C19 = Cytochrome P450 2C19 (Homo sapiens, UniProt P33261); experiment: Inhibition of human CYP2C19; assay type: ADME
Chain of Cytochrome P450 2C19 (P33261 whole entry): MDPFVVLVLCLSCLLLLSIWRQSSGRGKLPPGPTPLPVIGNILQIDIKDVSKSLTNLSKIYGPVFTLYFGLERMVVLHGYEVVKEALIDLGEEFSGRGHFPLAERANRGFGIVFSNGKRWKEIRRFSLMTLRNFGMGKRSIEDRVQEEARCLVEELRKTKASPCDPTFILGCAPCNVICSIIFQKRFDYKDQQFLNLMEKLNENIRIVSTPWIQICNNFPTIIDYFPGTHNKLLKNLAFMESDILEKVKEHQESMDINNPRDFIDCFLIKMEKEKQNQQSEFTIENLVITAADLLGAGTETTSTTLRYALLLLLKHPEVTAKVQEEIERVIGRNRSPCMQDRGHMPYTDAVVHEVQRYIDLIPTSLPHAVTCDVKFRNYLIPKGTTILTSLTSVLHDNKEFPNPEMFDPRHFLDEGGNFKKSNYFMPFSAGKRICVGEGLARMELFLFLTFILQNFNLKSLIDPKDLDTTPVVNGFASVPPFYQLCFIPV

Cytochrome P450 2D6 = Cytochrome P450 2D6 (Homo sapiens, UniProt P10635); experiment: Inhibition of human CYP2D6; assay type: ADME
Chain of Cytochrome P450 2D6 (P10635 whole entry): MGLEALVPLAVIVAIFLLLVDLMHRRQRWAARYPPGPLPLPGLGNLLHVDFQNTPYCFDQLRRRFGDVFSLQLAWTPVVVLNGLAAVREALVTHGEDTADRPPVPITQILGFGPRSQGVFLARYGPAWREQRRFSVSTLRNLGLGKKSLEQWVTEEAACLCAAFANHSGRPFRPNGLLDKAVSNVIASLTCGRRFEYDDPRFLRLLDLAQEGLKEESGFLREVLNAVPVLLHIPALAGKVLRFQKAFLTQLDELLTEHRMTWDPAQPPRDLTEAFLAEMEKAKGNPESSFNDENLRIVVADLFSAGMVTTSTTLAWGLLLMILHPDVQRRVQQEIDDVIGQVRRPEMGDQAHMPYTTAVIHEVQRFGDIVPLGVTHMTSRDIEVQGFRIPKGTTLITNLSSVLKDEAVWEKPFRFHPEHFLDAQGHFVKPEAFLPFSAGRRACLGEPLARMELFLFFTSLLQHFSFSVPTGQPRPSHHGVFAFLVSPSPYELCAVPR

Cytochrome P450 3A4 = Cytochrome P450 3A4 (Homo sapiens, UniProt P08684); experiment: Inhibition of human CYP3A4; assay type: ADME
Chain of Cytochrome P450 3A4 (P08684 whole entry): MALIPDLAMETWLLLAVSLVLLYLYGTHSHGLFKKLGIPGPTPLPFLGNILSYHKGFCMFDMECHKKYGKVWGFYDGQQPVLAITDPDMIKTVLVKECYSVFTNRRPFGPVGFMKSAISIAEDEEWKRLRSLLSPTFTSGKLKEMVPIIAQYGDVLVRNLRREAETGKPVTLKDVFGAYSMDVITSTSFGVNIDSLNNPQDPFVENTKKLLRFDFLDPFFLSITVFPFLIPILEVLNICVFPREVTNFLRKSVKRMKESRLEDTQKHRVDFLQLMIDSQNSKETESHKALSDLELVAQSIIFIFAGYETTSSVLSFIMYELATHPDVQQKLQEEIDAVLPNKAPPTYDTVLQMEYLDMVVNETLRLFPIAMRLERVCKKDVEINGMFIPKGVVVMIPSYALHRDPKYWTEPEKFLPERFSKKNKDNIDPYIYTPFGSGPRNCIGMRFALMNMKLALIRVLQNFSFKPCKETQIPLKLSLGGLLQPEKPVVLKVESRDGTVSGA

[5] = Cytotoxicity against human RPTEC after 4 days by alamar blue assay; assay type: cell-based; settings: RPTEC cells, read-out: LC50
[6] = Cytotoxicity against human NHDF after 4 days by alamar blue assay; assay type: cell-based; settings: NHDF cells, read-out: LC50
Liver microsomes [7] = experiment: Intrinsic clearance in human liver microsomes measured […]; assay type: ADME, Microsome
Liver microsomes [8] = experiment: Intrinsic clearance in rat liver microsomes measured […]; assay type: ADME, Microsome
[9] = target: Voltage-gated inwardly rectifying potassium channel KCNH2 (Homo sapiens, UniProt Q12809); experiment: Inhibition of human ERG channel
Chain of Voltage-gated inwardly rectifying potassium channel KCNH2 (Q12809 whole entry): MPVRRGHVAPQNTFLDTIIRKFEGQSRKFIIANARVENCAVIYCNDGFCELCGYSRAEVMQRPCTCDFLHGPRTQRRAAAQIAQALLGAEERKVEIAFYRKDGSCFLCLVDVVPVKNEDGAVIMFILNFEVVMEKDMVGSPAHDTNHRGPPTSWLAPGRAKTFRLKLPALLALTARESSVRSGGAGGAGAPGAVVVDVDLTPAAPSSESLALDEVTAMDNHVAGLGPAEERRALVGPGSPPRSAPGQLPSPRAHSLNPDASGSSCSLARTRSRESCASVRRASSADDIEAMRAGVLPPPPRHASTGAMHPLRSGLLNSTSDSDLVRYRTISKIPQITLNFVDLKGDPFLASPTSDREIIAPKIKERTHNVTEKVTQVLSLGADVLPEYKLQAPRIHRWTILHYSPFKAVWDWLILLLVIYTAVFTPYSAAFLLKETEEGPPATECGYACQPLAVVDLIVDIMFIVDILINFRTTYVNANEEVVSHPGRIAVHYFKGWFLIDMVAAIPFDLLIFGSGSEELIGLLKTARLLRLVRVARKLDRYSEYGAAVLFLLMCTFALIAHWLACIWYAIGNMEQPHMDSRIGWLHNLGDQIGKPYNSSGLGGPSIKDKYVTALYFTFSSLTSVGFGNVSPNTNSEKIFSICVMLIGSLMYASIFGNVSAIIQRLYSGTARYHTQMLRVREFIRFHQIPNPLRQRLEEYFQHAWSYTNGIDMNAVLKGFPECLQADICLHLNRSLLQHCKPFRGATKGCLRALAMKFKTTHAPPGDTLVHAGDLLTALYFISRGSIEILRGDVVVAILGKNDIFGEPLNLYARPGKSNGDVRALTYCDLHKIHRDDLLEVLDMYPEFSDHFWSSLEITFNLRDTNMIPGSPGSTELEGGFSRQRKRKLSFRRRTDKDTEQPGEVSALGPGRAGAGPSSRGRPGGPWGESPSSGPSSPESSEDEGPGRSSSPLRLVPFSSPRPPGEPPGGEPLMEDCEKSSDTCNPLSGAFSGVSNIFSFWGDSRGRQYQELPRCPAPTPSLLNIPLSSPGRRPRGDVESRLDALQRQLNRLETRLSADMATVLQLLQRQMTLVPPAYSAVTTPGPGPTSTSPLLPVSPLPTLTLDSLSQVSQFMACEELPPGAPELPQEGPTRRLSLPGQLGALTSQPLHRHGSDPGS

| Compound | EC50 (Plasmodium falciparum [1]) [nM] | EC50 (Plasmodium falciparum [2]) [nM] | further results |
| --- | --- | --- | --- |
| Cc1cc(NC2CCCCC2)nc(Nc2ccccn2)n1 | > 1000 | > 2000 |  |
| Cc1cc(NCc2ccccc2)nc(Nc2ccccc2)n1 | 850 | 1020 |  |
| COc1cc(CNc2nc(C)cc(NC3CCCCC3)n2)cc(OC)c1OC |  | 260 |  |
| Cc1cc(NCc2ccccc2)nc(NC(C)C)n1 | 1430 | 1050 |  |
| Cc1cc(NC2CCCCC2)nc(NCc2ccc3c(ccn3C)c2)n1 |  | 240 |  |
| Cc1cc(Nc2ccccc2)nc(N2CCCN(C(=O)OC(C)(C)C)CC2)n1 |  |  | logD [3]: 3.95 |
| Cc1cc(NC(C)C)nc(NCc2ccc3c(c2)OCO3)n1 |  | 840 |  |
| Cc1cc(NC(C)C)nc(NC2CCN(Cc3ccccc3)CC2)n1 |  | 810 |  |
| Cc1cc(Nc2ccccc2)nc(N2CCCNCC2)n1 |  |  | logD [3]: 0.51 |
| Cc1cc(NC2CCCCC2)nc(NCc2ccccc2)n1 | 80 | 250 | solubility [4]: 26 µg/mL (≈ 87.7 µM); logD [3]: 3.9; IC50 (Cytochrome P450 1A2): 3100 nM; IC50 (Cytochrome P450 2C9): > 5000 nM; IC50 (Cytochrome P450 2C19): > 5000 nM; IC50 (Cytochrome P450 2D6): 4200 nM; IC50 (Cytochrome P450 3A4): > 5000 nM; CC50 at 96 h [5]: 7500 nM; CC50 at 96 h [6]: 7500 nM |
| Cc1cc(NCc2ccccc2)nc(NCCN2CCCC2)n1 | 1080 | 1450 |  |
| Cc1cc(NC2CCCCC2)nc(N[C@@H](C)c2ccccc2)n1 | 120 | 500 |  |
| Cc1cc(NCc2ccccc2)nc(NC2CCCCC2)n1 | 430 | 1260 |  |
| Cc1cc(NC2CCCCC2)nc(NC(C)C)n1 |  | 740 |  |
| Cc1cc(NC2CCCCC2)nc(NCc2ccc3c(c2)OCO3)n1 |  | 200 |  |
| Cc1cc(NCc2ccccc2)nc(NC2CCN(Cc3ccccc3)CC2)n1 | 160 | 160 |  |
| Cc1cc(NC(C)C)nc(NCc2ccccc2)n1 |  | 350 |  |
| Cc1cc(NC(C)C)nc(NC(C)C)n1 |  | 4270 |  |
| Cc1cc(NC2CCN(Cc3ccccc3)CC2)nc(N2CCCN(C(=O)OC(C)(C)C)CC2)n1 |  |  | logD [3]: 2.77 |

| Compound | EC50 (Plasmodium falciparum [1]) [nM] | EC50 (Plasmodium falciparum [2]) [nM] | further results |
| --- | --- | --- | --- |
| Cc1cc(N2CCCNCC2)nc(NC2CCN(Cc3ccccc3)CC2)n1 |  |  | logD [3]: -0.15 |
| Cc1cc(NC2CCN(Cc3ccccc3)CC2)nc(N2CCCNCC2)n1 |  |  | logD [3]: -0.17 |
| Cc1cc(NC2CCCCC2)nc(Nc2ccccc2)n1 |  | 230 |  |
| Cc1cc(NC2CCCCC2)nc(N(C)Cc2ccccc2)n1 | > 10000 | > 10000 |  |
| FC(F)(F)c1cc(Nc2ccccc2)nc(NCc2ccncc2)n1 |  |  | clearance (Liver microsomes [7]): 56.2 µL/min/mg; clearance (Liver microsomes [8]): > 119 µL/min/mg |
| Cc1cc(NC2CCCCC2)nc(NCCN2CCCC2)n1 |  | 2750 |  |
| Cc1cc(N(C)C2CCCCC2)nc(NCc2ccccc2)n1 | 680 | 1020 |  |
| Cc1cc(Nc2ccccc2)nc(NCc2ccccn2)n1 |  | 2140 | clearance (Liver microsomes [7]): 70 µL/min/mg; clearance (Liver microsomes [8]): 114 µL/min/mg |
| FC(F)(F)c1cc(Nc2ccncc2)nc(NCc2ccc3c(c2)OCO3)n1 |  |  | IC50 [9]: 135000 nM |
| Cc1cc(NC(C)C)nc(Nc2ccccc2)n1 |  | 1500 |  |
| Cc1cc(N2CCCN(C)CC2)nc(NC2CCN(Cc3ccccc3)CC2)n1 |  |  | logD [3]: 1 |
| Cc1cc(Nc2ccccc2)nc(NCc2ccc3c(ccn3C)c2)n1 | 350 | 590 |  |
| Cc1cc(NC(C)C)nc(NCCN2CCCC2)n1 |  | > 5000 |  |
| Cc1cc(N2CCCN(C(=O)OC(C)(C)C)CC2)nc(NC2CCN(Cc3ccccc3)CC2)n1 |  |  | logD [3]: 2.7 |
| CCCCCCCNc1nc(C)cc(Nc2ccccc2)n1 | 90 | 90 |  |
| Cc1cc(NC(C)C)nc(NCC23CC4CC(CC(C4)C2)C3)n1 |  | 270 |  |
| Cc1cc(NC2CCCCC2)nc(N[C@H](C)c2ccccc2)n1 | 90 | 420 |  |
| CCCCCCCNc1nc(C)cc(NC(C)C)n1 |  | 310 |  |
| Cc1cc(NC(C)C)nc(NCc2ccc3c(ccn3C)c2)n1 |  | 1220 |  |

| Compound | EC50 (Plasmodium falciparum [1]) [nM] | EC50 (Plasmodium falciparum [2]) [nM] | further results |
| --- | --- | --- | --- |
| Cc1cc(Nc2ccccc2)nc(NCc2ccc3c(c2)OCO3)n1 | 110 | 360 | clearance (Liver microsomes [7]): 31.3 µL/min/mg; clearance (Liver microsomes [8]): > 119 µL/min/mg; IC50 [9]: 9500 nM |
| Cc1cc(Nc2ccccc2)nc(NC(C)C)n1 | 280 | 750 |  |
| FC(F)(F)c1cc(Nc2ccccc2)nc(NCc2ccccn2)n1 |  |  | clearance (Liver microsomes [7]): > 99 µL/min/mg; clearance (Liver microsomes [8]): > 119 µL/min/mg; IC50 [9]: 40100 nM |
| Cc1cc(Nc2ccccc2)nc(N2CCCN(C)CC2)n1 |  |  | logD [3]: 1.7 |
| Cc1cc(NC(C)C)nc(NC2CCCCC2)n1 |  | 390 |  |
| Cc1cc(NC2CCCCC2)nc(NCC23CC4CC(CC(C4)C2)C3)n1 |  | 370 |  |
| Cc1cc(N(C)C2CCCCC2)nc(N(C)Cc2ccccc2)n1 | > 10000 | > 10000 |  |
| Cc1cc(N(C)C2CCCCC2)nc(N[C@H](C)c2ccccc2)n1 | 630 | 940 |  |
| Cc1cc(NC2CCCCC2)nc(NC2CCCCC2)n1 |  | 210 |  |
| Cc1cc(NCc2ccccc2)nc(NCC23CC4CC(CC(C4)C2)C3)n1 | 410 | 400 |  |
| Cc1cc(N(C)C2CCCCC2)nc(N[C@@H](C)c2ccccc2)n1 | 590 | 690 |  |
| Cc1cc(Nc2ccccc2)nc(NCCN2CCCC2)n1 | 1460 | 1240 |  |
| CCCCCCCNc1nc(C)cc(NC2CCCCC2)n1 |  | 210 |  |
| Cc1cc(NC2CCCCC2)nc(NC2CCN(Cc3ccccc3)CC2)n1 |  | 250 |  |
| COc1cc(CNc2nc(C)cc(NC(C)C)n2)cc(OC)c1OC |  | 1920 |  |
| COc1cc(CNc2nc(C)cc(NCc3ccccc3)n2)cc(OC)c1OC | 780 | 930 |  |
| Cc1cc(Nc2ccccc2)nc(NCc2ccccc2)n1 | 120 | 90 | clearance (Liver microsomes [7]): 55.2 µL/min/mg; clearance (Liver microsomes [8]): > 119 µL/min/mg |
| Cc1cc(NC2CCN(Cc3ccccc3)CC2)nc(N2CCCN(C)CC2)n1 |  |  | logD [3]: 1 |

Reference: ChEMBL document CHEMBL1153120, “Synthesis and antiplasmodial activity of novel 2,4-diaminopyrimidines” (Bioorg Med Chem Lett, 2010)
